In the library only some 2.4% were active in any assay of this set; here they are far more common.
T cruzi inh: blocks replication of Trypanosoma cruzi. T. cruzi beta-gal in NIH3T3, luminescence, 90 h. 300,000 compounds, 1.4% hits. AID 1885. inhibition, % (concentration not given with the values);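 active = mean inhibition across valid replicates above about 55%, limit read from the data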;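 note: signal also drops with host cell toxicity which is not excluded here; 0% = plate median of DMSO wells and 100% = zero luminescence signal; higher percent means less beta-gal luminescence so fewer parasites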
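assay system = mouse NIH/3T3 fibroblasts infected with β-gal-expressing T. cruzi Tulahuen C4 | input = 5,000 NIH/3T3 host cells per well | buffer or medium = DMEM plus 2% FBS | timing = 3 h host attachment, then at least 90 h co-culture | measured by = GalScreen luminescence, 60 min | evaluation = luminescence reflecting intracellular parasite burden, expressed as percent inhibition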
H9c2 protect: protects H9c2 cardiomyocytes from peroxide injury; H2O2 injury protection, ATPLite, 2 h; protection from H2O2 cell death, % at 20 µM; 360,000 compounds, 0.63% hits;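 active = compounds giving at least 50% protection of heart cells from peroxide-induced death in the single-dose screen, raw or plate-pattern-corrected value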;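 note: 0% = DMSO wells with peroxide and 100% = DMSO wells without peroxide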
pCIP destab: p/CIP protein destabilization; Q05BA5; F442A p/CIP-EGFP cells, EGFP fluorescence, 16 h; decrease of EGFP signal, % at 10 µM; 290,000 compounds, 0.01% hits;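 active = EGFP signal decrease of at least 30% at 10 µM or well 3 SD below plate mean, unless failing retest; inactive = the rest, including hits failing retest or dose response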
GASC-1 inh: blocks human GASC-1 demethylase activity; inhibition, % at 2.35 µM; GST-JMJD2C(1-420) H3K9me3 demethylation, DELFIA europium; Q9H3R0; 330,000 compounds, 0.069% hits;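 active = more than half of a compound's replicate wells show inhibition beyond 50%, single wells judged on their own value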;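 note: signal counts dimethyl H3K9 product captured on neutravidin plate; 0% = median of DMSO wells and 100% = 0.3 times that DMSO median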
Target sequence (Q9H3R0 1-420 limits assumed): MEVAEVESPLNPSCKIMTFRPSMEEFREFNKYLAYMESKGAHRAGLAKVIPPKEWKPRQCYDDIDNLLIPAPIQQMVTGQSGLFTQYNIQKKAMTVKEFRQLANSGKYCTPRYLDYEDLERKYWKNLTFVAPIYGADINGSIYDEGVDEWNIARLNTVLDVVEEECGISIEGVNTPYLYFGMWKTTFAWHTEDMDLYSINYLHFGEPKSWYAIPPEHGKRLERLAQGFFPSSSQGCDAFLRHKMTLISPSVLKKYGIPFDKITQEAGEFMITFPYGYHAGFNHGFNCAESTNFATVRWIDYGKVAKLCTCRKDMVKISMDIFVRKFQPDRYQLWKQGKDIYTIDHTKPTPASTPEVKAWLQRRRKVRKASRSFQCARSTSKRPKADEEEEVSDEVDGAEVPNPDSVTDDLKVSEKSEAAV
CTSL1 counter: counter-screen for PFM18AAP inhibitors: inhibitors of F. hepatica cathepsin L1 | recombinant F. hepatica cathepsin L1, Z-Leu-Arg-MCA fluorescence | inhibition, % at 5.96 µM | 300,000 compounds, 0.49% hits;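 active = inhibition above the mean of all tested compounds plus 3 SD, set per screening campaign, cut at about 17% in these data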;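 note: 0% = plate median of test compound wells and 100% = 1 µM Z-Phe-Ala-diazomethylketone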
PP5 primary: blocks human protein phosphatase 5 activity; P53041; purified PP5c, OMFP substrate fluorescence; inhibition, % at 6.7 µM; 320,000 compounds, 0.18% hits;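 active = inhibition above the campaign's mean inhibition across all tested compounds plus 3 SD, cut at about 9.5% in these data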;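 note: 0% = DMSO only and 100% = 100 µM cantharidin control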
Numbers without * were called inactive; u = inconclusive; x = no result shown.

SMILES | T cruzi inh | H9c2 protect | pCIP destab | GASC-1 inh | CTSL1 counter | PP5 primary
Cc1ccc(C(=O)Nc2ccc(C)c(S(=O)(=O)N3CCOCC3)c2)c(C)c1 | 7.3 | 4.3 | -12.5 | 7.4 | -3.4 | 4.4
COc1ccc(N2CCN(c3nc(Nc4ccc(C)c(F)c4)nc(N4CCCC4)n3)CC2)cc1 | 67.5* | -6.3 | 14.3 | 4.8 | -2.2 | -0.1
CCOC(=O)C1CCN(C(=O)CN2C(=O)COc3ccc(C(C)(C)C)cc32)CC1 | 2.4 | 3.1 | 4.7 | -15.3 | -4.2 | 1.3
O=C(CCCCN1CCCCC1)c1ccc2c(c1)Cc1ccccc1-2 | 71.4* | -9.9 | -2.4 | -6.1 | -2.2 | -2.4
CCOc1ccc(C(=O)COC(=O)Cn2[nH]c(=O)c3ccccc3c2=O)cc1 | x | 78.4* | x | x | x | x
O=C(COC(=O)C1(c2ccccc2F)CCCC1)N1CCNC1=O | x | -0.8 | x | x | x | x
COc1ccccc1Cc1c(C2CCCCC2)nc2ccc(Br)cn12 | x | -10.4 | x | x | x | x
O=C(N/N=C/c1cc([N+](=O)[O-])ccc1O)C1C2CCCCC21 (configuration not stated) | -14.9 | x | 0.0 | 8.1 | 4.4 | 2.4
NC(=S)Nc1ccc(C(F)(F)F)cc1Cl | -3.7 | 2.3 | -0.1 | 1.7 | -3.4 | 2.2
C/C(Cn1cnc([N+](=O)[O-])n1)=N/NC(=O)COc1ccccc1Cl | 56.0* | 3.6 | -2.8 | -3.2 | 5.4 | 1.6
COc1cccc(/C=N/NC(N)=S)c1OCc1cccc(Cl)c1 | u | 4.2 | 8.1 | 3.1 | 17.1* | 1.4
C/C(=N\Nc1ncc(Cl)cc1Cl)c1ccccn1 | 68.5* | -31.3 | -1.5 | -2.0 | x | x
COCCNc1cnn(-c2ccccc2)c(=O)c1Cl | -11.9 | -4.8 | -4.6 | 4.6 | -3.7 | 1.5
Cc1oc(-c2ccc(Cl)cc2)nc1CS(=O)CC(=O)NCc1ccccn1 (configuration not stated) | 5.7 | 1.0 | -3.7 | 3.7 | 0.6 | -1.5
CCOc1ccc(N2C(=O)C(Cl)=C(Nc3ccccc3O)C2=O)cc1 | -21.4 | -8.3 | -0.5 | -4.4 | 16.8* | 3.4
CN(C)CCCN(C(=O)CCOc1ccccc1)c1nc2c(F)cccc2s1 | 58.5* | -25.6 | -3.6 | 0.0 | x | x
CN(C)CCN(C(=O)c1ccc2c(c1)OCCO2)c1nc2cc3c(cc2s1)OCO3 | 31.9 | 17.0 | -5.3 | -4.8 | 0.9 | 2.6
O=C(NCc1n[nH]c(=S)n1-c1cccc(Cl)c1)c1ccc(S(=O)(=O)N2CCCCC2)cc1 | 5.9 | -9.8 | -15.0 | 83.8* | 5.4 | -0.7
COc1cc(C(=O)Nc2ccccn2)cc(OC)c1OC | -12.0 | 12.7 | -5.9 | -20.8 | 17.5* | 3.5
COc1ccc2c(c1)c(C(=O)N/N=C/c1cccc(Br)c1)c(C)n2C | 54.5* | -3.3 | 0.7 | 8.2 | -2.8 | 4.5
C/C(=N\NC(N)=S)C1(C)CCCCC1 | 32.6 | 6.6 | -4.5 | -9.8 | 29.7* | -8.5
CC(C)c1ccc(S(=O)(=O)/N=C2/C=C(Sc3ncn[nH]3)C(=O)c3ccccc32)cc1 | x | -20.9 | -3.0 | 7.0 | 101.0* | 10.8*
O=C(Cn1cnc([N+](=O)[O-])n1)N/N=C/c1ccccc1O | 23.5 | 64.5* | -9.6 | -4.6 | 0.9 | -2.1
CCCCNC(=O)CC1Nc2ccccc2NC1=O (configuration not stated) | 6.1 | 5.6 | 0.8 | -2.5 | 8.3 | -0.2
COc1cc(OC)cc(-c2oc(=O)c3cc(OC)c(OC)cc3c2C#CCCO)c1 | x | 24.4 | x | 14.9 | x | x
SMILES | T cruzi inh | H9c2 protect | pCIP destab | GASC-1 inh | CTSL1 counter | PP5 primary
Cc1ccc(OCCC(=O)OC(C)C(=O)Nc2ccc(Cl)cn2)cc1 (configuration not stated) | -12.0 | -5.4 | x | 4.6 | -31.5 | -0.2
Cc1c(O)ccc(/C(Cc2ccc3ccccc3n2)=N\N)c1O | 36.6 | 63.2* | -6.3 | -1.5 | -2.3 | 1.4
CN1CCN(CC(O)c2ccccc2)CC1 (configuration not stated) | 55.2* | x | 2.4 | -1.8 | -0.1 | 0.7
N/C(=N\OC(=O)COc1ccc2ccccc2c1Br)c1ccncc1 | 55.7* | x | -14.0 | 2.5 | -1.8 | 1.5
Cc1ccc[n+](CC(=O)Nc2cc(C(F)(F)F)ccc2Cl)c1 | -17.9 | 0.7 | -2.2 | 8.8 | 4.0 | -0.4
COc1cccc(OCCCn2cc(/C=C3/C(=N)N4C=C(C)SC4=NC3=O)c3ccccc32)c1 | 57.2* | 3.1 | -31.8 | -0.9 | 2.9 | 0.6
